TRPML3 agonist = human mucolipin-3 channel agonism; Q8TDD5; HEK293 TRPML3-YFP, Fluo-8 calcium fluorescence; 100% = the carbachol control signal; activation, % at 3 µM; 220,000 compounds, 0.29% hits; AID 1448;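 active = activation above its plate's cutoff, the mean activation of the plate's test wells plus 3 SD, cut at about 12% in these data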;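 also: 0% = DMSO only wells and 100% = carbachol wells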
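Test system – HEK293 line with stable expression of human TRPML3-YFP channel · Control set – carbachol 87 µM final as high control (100%), DMSO as low control (0%) · Signal – Fluo-8 calcium dye fluorescence, ex 470-495, em 515-575 nm · Incubation – 1-h 37 °C dye load, 5-s basal, 120-s post-compound reads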
CRFR2-BP ag = CRF-BP/CRF-R2 complex agonism. HEK293 CRF-R2/CRF-BP, calcium dye fluorescence (FLIPR); percent of saturating CRF peptide response. activation, % at 13.2 µM. 350,000 compounds, 0.46% hits. AID 588473;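 active = activation of at least 50%, plus an integration ratio under a set limit after plate pattern correction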;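 also: plate controls were neutral control wells without compound for no effect and CRF at EC100 for full effect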
CRFR2-BP antag = CRF-BP/CRF-R2 complex antagonism. 350,000 compounds, 0.59% hits. inhibition, % at 11.8 µM. HEK293 CRF-R2/CRF-BP, CRF-induced calcium fluorescence;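 active = inhibition of the ligand-induced calcium signal above about 50% at the single tested concentration, limit read from the data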
zfTRPN1 agonist = agonists of zebrafish TRPN1 channel; AID 1424; activation, % at 3 µM; HEK293 zebrafish TRPN1-YFP, Fluo-8 calcium fluorescence; 100% = response to 87 µM carbachol; 220,000 compounds, 0.18% hits;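 active = activation above its plate's cutoff, the mean activation of test wells on that plate plus 3 SD, cut at about 19% in these data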;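 also: 0% = DMSO alone and 100% = 87 µM carbachol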
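Material: zebrafish TRPN1-YFP in HEK293 cells. Doses: one dose of 3 µM, 0.3% DMSO. Incubation: dye 1 h 37 °C plus 30 min RT. Measured by: intracellular calcium fluorescence with Fluo-8.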
VIM-2 inhibitor = inhibitors of Pseudomonas aeruginosa VIM-2 metallo-beta-lactamase | 290,000 compounds, 0.89% hits | purified VIM-2, nitrocefin hydrolysis, epi-absorbance fluorescence | inhibition, % at 5.6 µM;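 active = inhibition above the mean of all tested compounds plus 3 SD, cutoff set per screening run, cut at about 7.5% in these data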;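 also: red hydrolysis product quenches plate fluorescence so inhibitors raise well fluorescence; 0% = enzyme with DMSO and 100% = DMSO without enzyme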
IMP-1 inh-1 = inhibitors of Pseudomonas aeruginosa IMP-1 metallo-beta-lactamase; purified IMP-1, nitrocefin hydrolysis, epi-absorbance fluorescence; inhibition, % at 5.6 µM; 290,000 compounds, 0.45% hits; AID 1556;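 active = inhibition above the mean plus 3 SD of all compounds in the same screening run, cut at about 4.5% in these data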;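 also: 0% = IMP-1 with DMSO and 100% = DMSO wells lacking enzyme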
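System: purified IMP-1 / Input: IMP-1 dispensed at 0.2 nM / Medium: 50 mM HEPES pH 7.1, 50 µM ZnSO4, 0.05% Brij 35 / Timing: 15 min enzyme–compound preincubation, then 25 min nitrocefin reaction, 25 °C / Technique: plate fluorescence quenching by hydrolysis product, ex 480/em 530 nm / Repeats: singlicate testing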
IMP-1 inh-2 = selectivity counter-screen for VIM-2 inhibitors: IMP-1 metallo-beta-lactamase inhibitors | inhibition, % at 5.6 µM | purified IMP-1, nitrocefin hydrolysis, epi-absorbance fluorescence | shares compounds with VIM-2 inhibitor | 1,300 tested, under 10 active; call rule not given here;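 also: 0% = enzyme with vehicle and 100% = vehicle without enzyme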
VIM-2 FRET ctr = inhibits VIM-2 in FRET assay to exclude epi-absorbance artifacts; 1,300 compounds, 23% hits; inhibition, % at 5.6 µM; purified VIM-2, CCF2 FRET substrate hydrolysis; shares compounds with VIM-2 inhibitor;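 active = inhibition above the mean of all tested compounds plus 3 SD, cut at about 19% in these data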;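 also: 0% = VIM-2 plus DMSO and 100% = no enzyme wells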
TEM-1 inh = selectivity counter-screen for VIM-2 inhibitors: E. coli TEM-1 inhibitors; shares compounds with VIM-2 inhibitor; Purified TEM-1, nitrocefin hydrolysis, epi-absorbance fluorescence; inhibition, % at 5.6 µM; 1,300 compounds, 3% hits; AID 1866;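 active = inhibition above that campaign's mean inhibition plus 3 SD, cut at about 0.46% in these data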;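 also: 0% = TEM-1 with DMSO and 100% = TEM-1 with 100 µM potassium clavulanate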
Target sequence (P62593 whole entry, looked up): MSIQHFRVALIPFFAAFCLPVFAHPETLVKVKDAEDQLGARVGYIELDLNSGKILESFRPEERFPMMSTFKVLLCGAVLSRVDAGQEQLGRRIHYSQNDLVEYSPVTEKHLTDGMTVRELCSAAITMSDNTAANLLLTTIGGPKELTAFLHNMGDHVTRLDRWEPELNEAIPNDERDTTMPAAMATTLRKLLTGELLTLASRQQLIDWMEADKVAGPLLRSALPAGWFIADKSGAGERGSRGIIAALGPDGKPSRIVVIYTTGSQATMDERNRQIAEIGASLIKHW
VIM-2 confirm 2 = confirmation of P. aeruginosa VIM-2 metallo-beta-lactamase inhibitors; shares compounds with VIM-2 inhibitor; purified VIM-2, nitrocefin hydrolysis, epi-absorbance; inhibition, % at 5.6 µM; 1,300 compounds, 96% hits; AID 2187;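 active = inhibition of the VIM-2 beta-lactamase enzyme above about 11% from the earlier first-round screen, limit read from the data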;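 also: 0% = VIM-2 with DMSO and 100% = buffer wells without enzyme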
Numbers without * were called inactive; / = no result given. Rows were chosen to be rich in hits. Some 2.1% of all compounds tested hit in one or more screens of this group.

SMILES | TRPML3 agonist | CRFR2-BP ag | CRFR2-BP antag | zfTRPN1 agonist | VIM-2 inhibitor | IMP-1 inh-1 | IMP-1 inh-2 | VIM-2 FRET ctr | TEM-1 inh | VIM-2 confirm 2
CCN1CCN(c2ccc(NC(=O)c3ccc(Cl)c(N4CCCC4=O)c3)cc2)CC1 | / | -1.1 | 2.9 | / | 25.9* | -4.1 | -2.0 | -0.6 | -5.0 | 42.3*
COc1ccc(C(=O)Nc2ccc(O)c3ccccc23)cc1 | / | -1.7 | 4.4 | / | / | / | / | / | / | /
Cc1cc(C)n(Cc2ccc(C(=O)N/N=C/c3ccc(-c4ccc([N+](=O)[O-])cc4)o3)o2)n1 | / | 5.4 | -9.0 | / | 41.9* | -3.9 | -1.0 | 0.9 | 12.8* | 14.4*
CCN1CCCC1CNS(=O)(=O)c1ccc(Cl)c(C(F)(F)F)c1 (stereo not drawn) | 1.7 | 1.5 | -3.9 | -1.2 | -4.1 | -1.1 | / | / | / | /
CC(C)Cn1c(-c2ccco2)n[nH]c1=S | 1.1 | -0.6 | 10.7 | 0.4 | 17.3* | -4.2 | -3.4 | 49.3* | -7.9 | 31.3*
COc1ccc(C(=O)Nc2ccc(N3CCN(C)CC3)cc2)cc1 | / | -2.4 | 3.2 | / | 15.5* | -6.2 | -2.0 | 1.6 | -1.6 | 25.7*
CCN1CCN(C(=O)CCn2c(=O)c3cccn3c3cccnc32)CC1 | / | -1.1 | -3.6 | / | 17.3* | -3.1 | -2.2 | 2.5 | -4.3 | 25.2*
CC1=NN(C(=O)c2ccco2)C(O)(c2ccccc2)C1 (stereo not drawn) | 1.2 | -0.8 | 4.4 | -0.4 | -6.5 | -3.2 | / | / | / | /
Cc1c(OCC(=O)NC2CCN(Cc3ccccc3)CC2)ccc2c3c(c(=O)oc12)CCC3 | / | 0.0 | -22.9 | / | 35.6* | -0.3 | -2.5 | -0.1 | -13.2 | 45.3*
O=C/C=C/c1coc2ccc3ccccc3c2c1=O | 0.8 | 4.3 | -14.1 | 2.5 | -1.9 | -1.8 | / | / | / | /
O=C(O)C1C2C=CC(C2)C1C(=O)NCCCn1ccnc1 (stereo not drawn) | 0.5 | -1.0 | 15.5 | -0.2 | 0.9 | -3.3 | / | / | / | /
COC(=O)c1ccc(OCc2cc(=O)n3ccsc3n2)cc1 | 0.8 | 1.0 | -5.3 | 1.1 | -1.1 | -0.6 | / | / | / | /
COc1ccc(-c2nnc3sc(CCN4C(=O)c5ccccc5C4=O)nn23)cc1 | -0.3 | 1.9 | -2.4 | 0.3 | 18.2* | -2.3 | -2.3 | -2.6 | -3.2 | 3.7
NNC(=O)c1ccccc1OCc1ccccc1 | -0.7 | -5.6 | 3.9 | -1.9 | -1.5 | -3.6 | / | / | / | /
CCCN1CCN(C(=O)CCn2c(=O)c3cccn3c3cccnc32)CC1 | / | 1.4 | 11.7 | / | 12.6* | -0.1 | -3.8 | -2.9 | -5.6 | 23.8*
CCN(c1ccccc1)S(=O)(=O)c1ccc2c(c1)OCCO2 | / | -0.3 | -0.2 | / | / | / | / | / | / | /
O=C(O)CSCC(=O)N1CCc2c([nH]c3ccccc23)C1C(F)(F)F (stereo not drawn) | / | -0.6 | 5.5 | / | -0.6 | -0.2 | / | / | / | /
CC(C)Cn1c(-c2ccccc2F)n[nH]c1=S | 0.0 | -1.5 | -31.9 | -1.6 | 19.2* | 1.4 | -2.5 | 30.3* | -7.1 | 20.9*
CN1CCN(c2ccc(NC(=O)c3ccc4ccccc4c3)cc2)CC1 | / | 0.5 | -2.4 | / | 25.2* | -0.8 | -1.3 | -1.1 | -6.5 | 34.3*
Cc1ccccc1-n1c(-c2ccco2)n[nH]c1=S | 0.5 | -1.0 | -2.6 | 0.5 | 13.5* | -2.1 | -2.4 | 44.9* | -2.7 | 31.4*

Source: PubChem
